From ChEMBL document CHEMBL1255406, “Production of a class II two-component lantibiotic of Streptococcus pneumoniae using the class I nisin synthetic machinery and leader sequence” (2010)
Values after ≈ are worked out from the molar mass of the structure shown. Active and inactive are the calls of the source. The calls are words filed in the database; no cut-off is given here. Peptide text beside a SMILES is read from it.

Tests used:
[1] = tested on: Micrococcus flavus; test: Antimicrobial activity against Micrococcus flavus assessed as growth inhibition; assay type: functional
In short: (§1)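 Broth microdilution MIC in GM17 in 96-well plates. Overnight M. flavus culture diluted 1:50 and grown to OD600 0.2, then 150 µl culture mixed with 50 µl medium containing serial peptide concentrations. Incubated overnight at a temperature suited to the strain (M. flavus grown at 30°C), with OD600 read every 30 min. MIC is the lowest concentration inhibiting growth, read when untreated cells reach half-maximal OD. At least triplicate.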

[2] = tested on: Micrococcus flavus; test: Antimicrobial activity against Micrococcus flavus assessed as growth inhibition in presence of trypsin; assay type: functional; in short: as §1
[3] = tested on: Micrococcus flavus; test: Antimicrobial activity against Micrococcus flavus assessed as growth inhibition in presence of leucine aminopeptidase; assay type: functional; in short: as §1
[4] = tested on: Streptococcus pneumoniae; test: Antimicrobial activity against Streptococcus pneumoniae assessed as growth inhibition in presence of trypsin; assay type: functional, organism-based
In short: (§2)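 Strains in GM17 at 37°C, diluted 1:50 from overnight and grown to OD600 0.2, then exposed to peptide dilutions. OD600 read every 30 min. MIC = lowest inhibiting concentration when untreated cells reach half-maximal OD. At least triplicate.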

[5] = tested on: Streptococcus pneumoniae; test: Antimicrobial activity against Streptococcus pneumoniae assessed as growth inhibition in presence of leucine aminopeptidase; assay type: functional, organism-based
In short: (§3)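 Leader cleaved by 30 min incubation at 37°C with leucine aminopeptidase in phosphate buffer, pH 7.4. Strains in GM17 at 37°C, diluted 1:50 from overnight and grown to OD600 0.2, then mixed with peptide dilutions. OD600 monitored every 30 min. MIC = lowest concentration inhibiting growth, read when untreated cultures reach half-maximal OD. At least triplicate.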

[6] = tested on: Enterococcus faecalis; test: Antimicrobial activity against Enterococcus faecalis assessed as growth inhibition in presence of trypsin; assay type: functional, organism-based; in short: as §2
[7] = tested on: Enterococcus faecalis; test: Antimicrobial activity against Enterococcus faecalis assessed as growth inhibition in presence of leucine aminopeptidase; assay type: functional, organism-based; in short: as §3
[8] = tested on: Staphylococcus aureus; test: Antimicrobial activity against Staphylococcus aureus assessed as growth inhibition in presence of trypsin; assay type: functional, organism-based; in short: as §2
[9] = tested on: Staphylococcus aureus; test: Antimicrobial activity against Staphylococcus aureus assessed as growth inhibition in presence of leucine aminopeptidase; assay type: functional, organism-based; in short: as §3
[10] = tested on: Streptococcus mitis; test: Antimicrobial activity against Streptococcus mitis assessed as growth inhibition in presence of trypsin; assay type: functional, organism-based; in short: as §2
[11] = tested on: Streptococcus mitis; test: Antimicrobial activity against Streptococcus mitis assessed as growth inhibition in presence of leucine aminopeptidase; assay type: functional, organism-based; in short: as §3

SMILES: CC[C@H](C)[C@H](NC(=O)[C@H](Cc1ccccc1)NC(=O)[C@H](CO)NC(=O)[C@H](CC(C)C)NC(=O)[C@@H](NC(=O)[C@H](C)NC(=O)[C@H](CO)NC(=O)[C@H](CS)NC(=O)[C@@H](NC(=O)[C@@H](NC(=O)[C@@H](NC(=O)[C@@H](N)CO)[C@@H](C)O)[C@@H](C)CC)[C@@H](C)CC)[C@@H](C)O)C(=O)N[C@@H](C)C(=O)N[C@@H](CO)C(=O)N[C@@H](Cc1ccc(O)cc1)C(=O)N[C@@H](CC(C)C)C(=O)NCC(=O)N[C@@H](CO)C(=O)N[C@@H](C)C(=O)N[C@@H](CCC(N)=O)C(=O)N[C@H](C(=O)N[C@@H](CCCNC(=N)N)C(=O)N[C@@H](CS)C(=O)NCC(=O)N[C@@H](CCCCN)C(=O)N[C@@H](CC(=O)O)C(=O)N[C@@H](CC(N)=O)C(=O)N[C@@H](CCCCN)C(=O)N[C@@H](CCCCN)C(=O)N[C@@H](CCCCN)C(=O)O)[C@@H](C)O (H-STIICSATLSFIASYLGSAQTRCGKDNKKK-OH)
- MIC [1]: 85 µM (≈ 271 µg/mL)
- MIC [2]: 10 µM
- MIC [3]: 8.5 µM
- growth inhibition (GI) [4]: inactive
- growth inhibition (GI) [5]: inactive
- growth inhibition (GI) [6]: inactive
- growth inhibition (GI) [7]: inactive
- growth inhibition (GI) [8]: inactive
- growth inhibition (GI) [9]: inactive
- growth inhibition (GI) [10]: inactive
- growth inhibition (GI) [11]: inactive

SMILES: CC[C@H](C)[C@H](NC(=O)CNC(=O)[C@H](CO)NC(=O)[C@@H](NC(=O)[C@H](C)NC(=O)[C@H](C)NC(=O)[C@H](CO)NC(=O)[C@@H](NC(=O)[C@H](CS)NC(=O)[C@@H](NC(=O)[C@H](CCCCN)NC(=O)[C@H](CO)NC(=O)[C@H](CO)NC(=O)[C@H](C)NC(=O)[C@H](C)NC(=O)[C@H](C)NC(=O)[C@H](CO)NC(=O)[C@H](CCCCN)NC(=O)[C@H](CC(C)C)NC(=O)[C@@H](NC(=O)[C@@H](NC(=O)[C@@H]1CCCN1C(=O)[C@@H](NC(=O)[C@@H]1CCCN1C(=O)[C@@H](NC(=O)[C@@H](N)Cc1c[nH]c2ccccc12)[C@@H](C)O)[C@@H](C)O)[C@@H](C)CC)[C@@H](C)CC)C(C)C)[C@@H](C)CC)C(C)C)C(=O)NCC(=O)NCC(=O)N[C@@H](CC(C)C)C(=O)N[C@H](C(=O)N[C@@H](CO)C(=O)N[C@@H](Cc1ccc(O)cc1)C(=O)N[C@@H](CC(N)=O)C(=O)N[C@@H](CC(N)=O)C(=O)N[C@@H](CC(=O)O)C(=O)N[C@@H](CS)C(=O)N[C@@H](CC(C)C)C(=O)NCC(=O)O)C(C)C (H-WTPTPIILKSAAASSKVCISAAVSGIGGLVSYNNDCLG-OH)
- MIC [1]: 80 µM (≈ 301 µg/mL)
- MIC [2]: 0.6 µM
- growth inhibition (GI) [4]: inactive
- growth inhibition (GI) [5]: inactive
- growth inhibition (GI) [6]: inactive
- growth inhibition (GI) [7]: inactive
- growth inhibition (GI) [8]: inactive
- growth inhibition (GI) [9]: inactive
- growth inhibition (GI) [10]: inactive
- growth inhibition (GI) [11]: inactive

SMILES: C=C(NC(=O)[C@H](NC(=O)[C@@H](Cc1cnc[nH]1)NC(=O)[C@H](NC(=O)[C@@H](CO)NC(=O)[C@H]1CS[C@H](C)[C@@H]2NC(=O)[C@@H](C)NC(=O)[C@@H](NC(=O)[C@@H](CCCCN)NC(=O)[C@@H](CCSC)NC(=O)[C@@H](CC(N)=O)[C@H]3CS[C@H](C)[C@H](NC(=O)[C@@H](CCCCN)NC(=O)[C@H]4CS[C@H](C)[C@H](NC(=O)[C@H]5CSC[C@H](NC(=O)/C(=C/C)NC(=O)[C@H](N)[C@H](C)CC)C(=O)N[C@H]([C@H](C)CC)C(=O)NC(=C)C(=O)N[C@H](CC(C)C)C(=O)N5)C(=O)N5CCC[C@@H]5C(=O)NCC(=O)N4)C(=O)NCC(=O)N[C@H](C)C(=O)N[C@H](CC(C)C)C(=O)N[C@H](CCSC)C(=O)NCC(=O)N3)[C@@H](C)SC[C@@H](NC2=O)C(=O)N[C@H](Cc2cnc[nH]2)C(=O)N1)[C@H](C)CC)C(C)C)C(=O)N[C@H](CCCCN)C(=O)O [PRENISIN]
- MIC [1]: 20 µM (≈ 66.2 µg/mL)
- MIC [2]: 0.004 µM
